Results: ChEMBL document CHEMBL3244117, “Pyridine derivatives as potent inducers of erythroid differentiation in Friend leukemia cells” (1978)

Tests used:
Assay type in all cases: functional, Leukemia cell
[1] = Induction of erythroid differentiation in DBA/2J mouse Friend erythroleukemia cells assessed as hemoglobin level per 10^7 cells after 3 to 6 days relative to control
Method in brief: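 On day 6, cultures that contained benzidine-positive cells were centrifuged at 350g for 10 min. Cells were washed twice in phosphate-buffered 0.9% NaCl, pH 7.4, then sonicated. Total hemoglobin was measured from absorbance at 515 nm after the lysate was incubated with benzidine, and expressed per 10⁷ cells. Cells had been seeded at 10⁵ cells/mL with compound added at seeding, 37 °C.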

[2] = Induction of erythroid differentiation in DBA/2J mouse Friend erythroleukemia cells assessed as cell growth after 6 days relative to control; parameters: concentration or dose not given beside the values
Method in brief: (§1)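 Cells were seeded at 10⁵ cells/mL with compound added at seeding, in two separate experiments using twofold concentration steps. Incubation was at 37 °C. Cell number was counted with a Coulter counter on day 3, and cell counts were also taken on day 6. Growth is expressed as a percentage of untreated control cultures.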

[3] = Induction of erythroid differentiation in DBA/2J mouse Friend erythroleukemia cells assessed as cell growth after 3 days relative to control; parameters: concentration or dose not given beside the values; method in brief: as §1
[4] = Induction of erythroid differentiation in DBA/2J mouse Friend erythroleukemia cells assessed as benzidine positive cells after 6 days relative to control; parameters: concentration or dose not given beside the values
Method in brief: (§2)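 Log-phase Friend leukemia cells seeded at 10⁵ cells/mL in DMEM + 10% fetal calf serum, 37 °C, 10% CO₂. Compound added at seeding over a range of concentrations with twofold steps, in two separate experiments. Water-insoluble agents were dissolved in 50% ethanol or acetone. Me₂SO (210 mM) was the positive control. Benzidine-positive cells were scored on day 6 with benzidine peroxide stain.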

[5] = Induction of erythroid differentiation in DBA/2J mouse Friend erythroleukemia cells assessed as concentration required for maximum proportion of benzidine positive cells after 6 days; method in brief: as §2

Structure (SMILES) | Activity [1] [µg] | Activity [2] [%] | Activity [3] [%] | Activity [4] [%] | Activity [5] [mM]
CC(=O)Nc1cccnc1 | 14.4 | 95 | 58 | 43 | 8
CC(=O)Nc1ccccn1 | 30.6 | 95 | 65 | 72 | 2
Cn1ccccc1=O |  | 95 | 23 | 74 | 2
CC(=O)Nc1cccc(NC(C)=O)n1 | 8.6 | 95 | 80 | 28 | 4
[O-][n+]1ccc(-c2ccccc2)cc1 | <0.5 | 95 | 26 | <1 | 0.4
CC(=O)NCc1ccccn1 | 30 | 95 | 36 | 68 | 15
CC(=O)NCCc1ccccn1 | 28 | 95 | 33 | 60 | 10
CC(=O)Nc1cc(-c2ccccc2)ccn1 |  | 95 | 21 | 8 | 0.04
CC(=O)Nc1cccc[n+]1[O-] | 22.6 | 95 | 74 | 43 | 10
CC(=O)Nc1ccc[n+]([O-])c1 | 15.6 | 95 | 74 | 35 | 10
CC(=O)Nc1cc(-c2ccccc2)cc[n+]1[O-] | 12.2 | 95 | 17 | 17 | 1
CC(=O)Nc1cccc(=O)n1C | 22.2 | 95 | 55 | 73 | 16
CC(=O)Nc1ccc(=O)n(C)c1 | 33.8 | 95 | 91 | 67 | 2
CC(=O)Nc1ccc(=O)[nH]c1 |  | 95 | 26 | 16 | 1
CC(=O)Nc1cccc(=O)[nH]1 |  | 95 | 22 | 4 | 2
Oc1ccccn1 |  | 95 | 11 | 26 | 8.6
C[S+](C)[O-] [DIMETHYL SULFOXIDE] | 31.2 |  | 60 | 80 | 210
